Data: PMC3566574 (Organic & biomolecular chemistry, 2012)

Tests used:
[1] = target: T1, LasR (Pseudomonas aeruginosa, UniProt P25084); assay: LasR agonism reporter gene assay; format: cell-based; conditions: 100 μM, normalized to OdDHL at 100 μM (100%); triplicate, error ≤10%
[2] = target: T1, LasR; assay: LasR antagonism reporter gene assay; format: cell-based; conditions: 100 μM against OdDHL at 10 nM; triplicate, error ≤10%
[3] = test system: AbaR; assay: AbaR agonism reporter gene assay; format: cell-based, Acinetobacter baumannii; conditions: 100 μM, normalized to OH-dDHL at 100 μM (100%); triplicate, error ±10%
Procedure, shortened: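 Overnight A. baumannii abaI::lacZ culture diluted 1:100 in LB (pH 7.0), added to test compound from DMSO stock (final 100 or 10 μM), incubated statically at 37 °C for 18–24 h. OD600 read; aliquot lysed with Z buffer, CHCl3 and 0.1% SDS; ONPG 20 min at […], stopped with 1 M Na2CO3; A420/A550 converted to Miller units. Triplicate; scaled to 100 μM OH-dDHL (100%).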

[4] = test system: AbaR; assay: AbaR antagonism reporter gene assay; format: cell-based, Acinetobacter baumannii; conditions: 100 μM against OH-dDHL at 700 nM; triplicate, error ±10%

T1 sequence (P25084 whole entry): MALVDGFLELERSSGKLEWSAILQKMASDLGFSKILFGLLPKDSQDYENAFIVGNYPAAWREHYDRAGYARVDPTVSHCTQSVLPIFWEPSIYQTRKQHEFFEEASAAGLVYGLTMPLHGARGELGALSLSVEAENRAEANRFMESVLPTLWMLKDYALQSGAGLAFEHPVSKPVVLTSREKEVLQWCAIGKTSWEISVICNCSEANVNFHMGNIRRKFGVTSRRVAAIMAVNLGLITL

CCCc1cn(CC(=O)NC2CCOC2=O)nn1 (stereo not shown) [I-A]
Activation [%] LasR [1]: 0% | Inhibition [%] LasR [2]: 55% | Activation [%] AbaR [3]: 0% | Inhibition [%] AbaR [4]: 47%
